Molecules are shown by their SMILES. pIC50: −log10 of the molar value. The source made the active and inactive calls. The calls are words filed in the database; no cut-off is given here.

One series deals with Liver microsome. The experiment in a line: Antioxidant activity against tert-butylhydroperoxide-induced lipid peroxidation in rat liver microsomes after 20 mins by TBARS method. It is filed as functional. Put shortly:
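Kept on ice, then peroxidation started with tert-butylhydroperoxide (1 mM) and run 37 °C, 20 min. Stopped with BHT, then TCA/TBA at 85 °C for 20 min. TBARS read as A535−A600. IC50 is the mean of 3 independent trials.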
A general note: Microsomes from liver hold many membrane-bound enzymes, among them those of drug oxidation.

For series [1], the system named is HL-60. Briefly: Antioxidant activity in human HL60 cells assessed as reduction of H2O2-induced intracellular oxidative stress at 10 uM after 1 hr using DCFH-DA by FACS analysis. It is filed as functional, cell-based. The method in brief: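 HL60 cells (RPMI-1640, 5% heat-inactivated FBS, 37 °C, 5% CO2) at 1.0 × 10⁶/well loaded with DCFH-DA (10 μM, 15 min), washed, then pretreated 1 h with compound (10 μM, 1% DMSO final). H2O2 (200 μM) added for 1 h; water for controls. Fluorescence (ex 488/em 530 nm) measured by flow cytometry on about 10,000 cells per sample.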
On the technique in general: A flow cytometer gives signals particle by particle.

Series [2] in a line: Octanol-water partition coefficient, logKOW of the compound. The following applies: read-out: log KOW. It counts as physicochemical.
The subject of series [3] is Radical scavenging activity. The experiment in a line: Antioxidant activity assessed as DPPH free radical scavenging activity by spectroscopic analysis. It is filed as functional.
Series [4] has as its system HL-60. The experiment in a line: Cytotoxicity against human HL60 cells assessed as reduction of cell viability at 100 uM after 24 hrs by trypan blue dye exclusion test. It is filed as cell-based. Conditions: hl-60, 24 h. Put shortly: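 HL60 cells at 1.0 × 10⁶/well exposed to compound (100 μM, 1% DMSO final) for 24 h at 37 °C, 5% CO2. Cells pelleted and resuspended in PBS(−). Viable cells counted by trypan blue exclusion on an automated counter.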

Regarding `O=C1Cc2cc(O)ccc2N1`, the pIC50 in the series with Liver microsome is 3.52. Further, in the series with HL-60 [1], the outcome was Active. In addition, the logP in series [2] came to 0.7. Further, the Activity is 9.2 ×10³ /M/s in series [3] and “Non-toxic” in the series with HL-60 [4].

Consider `O=C(CC1(O)C(=O)Nc2ccc(O)cc21)c1ccc([N+](=O)[O-])cc1` (stereo not given), for which the pIC50 in the series with Liver microsome was 4.40. Moreover, in the series with HL-60 [1], the outcome was Active. Also, the logP in series [2] came to 1.85. The Activity in series [3] worked out at 2.5 ×10³ /M/s.

`O=C(CC1(O)C(=O)Nc2ccc(O)cc21)c1ccc(C(F)(F)F)cc1` (stereo not given): the pIC50 with Liver microsome was 4.10. In addition, the outcome in the series on HL-60 [1] was Active. Further, the logP in series [2] stood at 2.89. Besides, the Activity in series [3] amounted to 1.6 ×10³ /M/s.

`Oc1nc(O)c2nc(O)[nH]c2n1` [URIC ACID] had a pIC50 with Liver microsome of less than 3.52. Also, the outcome in the series with HL-60 [1] was inactive. Further, the Activity in series [3] was determined as 0.63 ×10³ /M/s.

The molecule `CC(=O)CC1(O)C(=O)Nc2ccc(O)cc21` (stereo not given) gave a negative logarithm of the IC50 (pIC50) in the series on Liver microsome of less than 3.52. Further, in the series with HL-60 [1], the outcome was inactive. The logP in series [2] was determined as 0.44. The Activity was 0.74 ×10³ /M/s in series [3] and “Non-toxic” in the series with HL-60 [4].

As for `O=C(CC1(O)C(=O)Nc2ccc(O)cc21)c1ccc(I)cc1` (stereo not given), the pIC50 in the series on Liver microsome is 4.26. The result in the series with HL-60 [1] was Active. Moreover, in series [2], the logP is 2.81. For the same molecule, the Activity in series [3] came out at 2.2 ×10³ /M/s.

The molecule `O=C(CC1(O)C(=O)Nc2ccc(O)cc21)c1ccc(Cl)cc1` (stereo not given) showed a pIC50 in the series on Liver microsome of 3.92. Also, the outcome in the series with HL-60 [1] was Active. For the same molecule, in series [2], the logP is 2.45. Besides, the Activity in series [3] is 2.4 ×10³ /M/s; with HL-60 [4], “Toxic”.

The molecule `Cc1ccc(C(=O)CC2(O)C(=O)Nc3ccc(O)cc32)cc1` (stereo not given) gave a pIC50 with Liver microsome of 3.80. For the same molecule, the result in the series with HL-60 [1] was Active. For the same molecule, in series [2], the logP was 2.2. Besides, the Activity in series [3] is 1.8 ×10³ /M/s; in the series with HL-60 [4], “Non-toxic”.

The molecule `N#Cc1ccc(C(=O)CC2(O)C(=O)Nc3ccc(O)cc32)cc1` (stereo not given) gave a pIC50 in the series with Liver microsome of 3.82. For the same molecule, the outcome in the series on HL-60 [1] was Active. Moreover, the logP in series [2] turned out to be 1.91. The Activity was 1.7 ×10³ /M/s in series [3] and “Toxic” in the series on HL-60 [4].

In the case of `O=C(CC1(O)C(=O)Nc2ccc(O)cc21)c1ccc(F)cc1` (stereo not given), the negative-log IC50 (pIC50) in the series with Liver microsome is 4.02. Also, in the series on HL-60 [1], the outcome was Active. Besides, the logP in series [2] stood at 1.93. Also, the results for the Activity (in series [3]; in the series on HL-60 [4]) were 1.5 ×10³ /M/s and “Toxic”, respectively.

The molecule `O=C(CC1(O)C(=O)Nc2ccc(O)cc21)c1ccccc1` (stereo not given) had a negative logarithm of the IC50 (pIC50) in the series with Liver microsome of 3.62. For the same molecule, the outcome in the series with HL-60 [1] was Active. Besides, the logP in series [2] turned out to be 1.07. The Activity was 1.9 ×10³ /M/s in series [3] and “Non-toxic” in the series on HL-60 [4].

Molecule `O=C(CC1(O)C(=O)Nc2ccc(O)cc21)c1ccc(Br)cc1` (stereo not given) had a pIC50 in the series with Liver microsome of 4.12. The result with HL-60 [1] was Active. Besides, the logP in series [2] came out at 2.55. The values for the Activity (in series [3]; in the series on HL-60 [4]) were 1.2 ×10³ /M/s and “Toxic”, respectively.

On to `COc1ccc(C(=O)CC2(O)C(=O)Nc3ccc(O)cc32)cc1` (stereo not given), for which, in the series with Liver microsome, the pIC50 was 3.65. In addition, the result with HL-60 [1] was Active. The logP in series [2] was found to be 1.74. The Activity in series [3] was 1.5 ×10³ /M/s; in the series on HL-60 [4], “Non-toxic”.

What is called pIC50 is the IC50 on a negative log10 scale, so that one unit is a factor of ten.

Source of the values: ChEMBL document CHEMBL3091393, “Antioxidant activities of 5-hydroxyoxindole and its 3-hydroxy-3-phenacyl derivatives: the suppression of lipid peroxidation and intracellular oxidative stress” (Bioorg Med Chem, 2013).
